Experimental findings from ChEMBL document CHEMBL5696442, “Discovery of type II inhibitors of TGFβ-activated kinase 1 (TAK1) and mitogen-activated protein kinase kinase kinase kinase 2 (MAP4K2)” (J Med Chem, 2015) are described below.

As a reminder, the inhibition is the drop in the measured response relative to a control, in per cent.

Holding throughout (assay type): cell-based
In experiment [1] the target is Cyclin-dependent kinase 17 (Homo sapiens) (UniProt Q00537). As to the kind of experiment: Inhibition of PCTAIRE2 Lys1 labeling site harbouring SKLTENLVALKEIR in human A-375 cells at 5 uM by KiNativ Profiling analysis relative to control.
Cyclin-dependent kinase 17 (Homo sapiens), sequence (Q00537 whole entry, looked up): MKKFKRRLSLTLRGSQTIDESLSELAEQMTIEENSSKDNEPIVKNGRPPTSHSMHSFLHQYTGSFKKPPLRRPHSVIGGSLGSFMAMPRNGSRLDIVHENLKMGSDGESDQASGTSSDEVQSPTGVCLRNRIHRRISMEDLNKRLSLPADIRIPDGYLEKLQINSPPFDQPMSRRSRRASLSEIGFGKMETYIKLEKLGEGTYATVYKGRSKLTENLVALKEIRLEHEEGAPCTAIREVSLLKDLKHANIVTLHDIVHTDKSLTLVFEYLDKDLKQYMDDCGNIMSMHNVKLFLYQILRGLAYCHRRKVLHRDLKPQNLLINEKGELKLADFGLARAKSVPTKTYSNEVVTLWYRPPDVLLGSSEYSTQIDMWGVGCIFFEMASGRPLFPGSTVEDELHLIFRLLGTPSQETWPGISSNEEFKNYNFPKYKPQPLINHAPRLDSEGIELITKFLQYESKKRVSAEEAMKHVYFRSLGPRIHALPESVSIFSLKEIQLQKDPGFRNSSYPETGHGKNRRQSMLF
In experiment [2] the target is Dual specificity mitogen-activated protein kinase kinase 1 (Homo sapiens) (UniProt Q02750). The experiment is described as follows: Inhibition of MAP2K1 Lys2 labeling site harbouring DVKPSNILVNSR in human A-375 cells at 0.05 uM by KiNativ Profiling analysis relative to control.
Dual specificity mitogen-activated protein kinase kinase 1 (Homo sapiens), sequence (Q02750 whole entry): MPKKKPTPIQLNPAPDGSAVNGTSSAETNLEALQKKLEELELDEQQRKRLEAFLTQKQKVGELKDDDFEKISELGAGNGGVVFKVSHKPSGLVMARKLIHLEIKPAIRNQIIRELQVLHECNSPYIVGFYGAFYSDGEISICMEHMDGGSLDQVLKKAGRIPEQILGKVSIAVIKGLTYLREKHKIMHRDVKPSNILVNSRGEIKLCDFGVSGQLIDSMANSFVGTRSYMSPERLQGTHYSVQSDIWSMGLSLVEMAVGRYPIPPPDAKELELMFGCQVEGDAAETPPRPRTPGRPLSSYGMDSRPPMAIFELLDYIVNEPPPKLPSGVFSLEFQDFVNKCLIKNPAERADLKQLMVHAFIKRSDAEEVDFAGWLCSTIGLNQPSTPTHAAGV
The target in experiment [3] is T1, EKC/KEOPS complex subunit TP53RK (Homo sapiens) (UniProt Q96S44).
T1 sequence (whole entry): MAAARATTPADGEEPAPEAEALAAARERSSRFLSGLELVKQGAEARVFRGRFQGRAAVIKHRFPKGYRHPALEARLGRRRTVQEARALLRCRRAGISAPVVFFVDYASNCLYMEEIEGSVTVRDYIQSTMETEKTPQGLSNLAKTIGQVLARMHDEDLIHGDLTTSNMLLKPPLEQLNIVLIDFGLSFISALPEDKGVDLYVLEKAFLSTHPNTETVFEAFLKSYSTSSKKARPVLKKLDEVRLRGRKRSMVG
The experiment is described as follows: Inhibition of PRPK ATP Loop labeling site in human A-375 cells at 0.5 uM by KiNativ Profiling analysis relative to control.

Experiment [4] concerns the target T2, Aurora kinase C (Homo sapiens) (UniProt Q9UQB9).
T2 sequence (whole entry): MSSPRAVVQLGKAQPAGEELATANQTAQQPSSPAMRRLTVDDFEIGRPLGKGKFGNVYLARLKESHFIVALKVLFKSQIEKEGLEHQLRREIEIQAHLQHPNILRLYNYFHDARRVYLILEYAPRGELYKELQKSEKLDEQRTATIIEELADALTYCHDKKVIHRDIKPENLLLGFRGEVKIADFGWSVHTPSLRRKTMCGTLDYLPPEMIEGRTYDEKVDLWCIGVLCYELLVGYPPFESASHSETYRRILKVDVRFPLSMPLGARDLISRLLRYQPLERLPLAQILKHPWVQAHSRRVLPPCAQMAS
The experiment is described as follows: Inhibition of AurC ATP Loop labeling site in human A-375 cells at 5 uM by KiNativ Profiling analysis relative to control. The gist of the method: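 Live A375 melanoma cells were treated with compound at 5 or 0.5 μM, then lysed. The lysates were labeled with a lysine-reactive ATP or ADP-biotin probe. Kinase protection from probe labeling was measured by KiNativ.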

In experiment [5] the target is Protein kinase C alpha type (Homo sapiens) (UniProt P17252). The experiment is described as follows: Inhibition of PKCa Lys2 labeling site in human A-375 cells at 5 uM by KiNativ Profiling analysis relative to control.
Experiment [6] addresses Epidermal growth factor receptor (Homo sapiens) (UniProt P00533). The experiment is described as follows: Inhibition of EGFR ACT labeling site harbouring LLGAEEKEYHAEGGKVPIK in human A-375 cells at 0.05 uM by KiNativ Profiling analysis relative to control.
For experiment [7], the target named is T3, Kinase suppressor of Ras 2 (Homo sapiens) (UniProt Q6VAB6).
T3 sequence (whole entry): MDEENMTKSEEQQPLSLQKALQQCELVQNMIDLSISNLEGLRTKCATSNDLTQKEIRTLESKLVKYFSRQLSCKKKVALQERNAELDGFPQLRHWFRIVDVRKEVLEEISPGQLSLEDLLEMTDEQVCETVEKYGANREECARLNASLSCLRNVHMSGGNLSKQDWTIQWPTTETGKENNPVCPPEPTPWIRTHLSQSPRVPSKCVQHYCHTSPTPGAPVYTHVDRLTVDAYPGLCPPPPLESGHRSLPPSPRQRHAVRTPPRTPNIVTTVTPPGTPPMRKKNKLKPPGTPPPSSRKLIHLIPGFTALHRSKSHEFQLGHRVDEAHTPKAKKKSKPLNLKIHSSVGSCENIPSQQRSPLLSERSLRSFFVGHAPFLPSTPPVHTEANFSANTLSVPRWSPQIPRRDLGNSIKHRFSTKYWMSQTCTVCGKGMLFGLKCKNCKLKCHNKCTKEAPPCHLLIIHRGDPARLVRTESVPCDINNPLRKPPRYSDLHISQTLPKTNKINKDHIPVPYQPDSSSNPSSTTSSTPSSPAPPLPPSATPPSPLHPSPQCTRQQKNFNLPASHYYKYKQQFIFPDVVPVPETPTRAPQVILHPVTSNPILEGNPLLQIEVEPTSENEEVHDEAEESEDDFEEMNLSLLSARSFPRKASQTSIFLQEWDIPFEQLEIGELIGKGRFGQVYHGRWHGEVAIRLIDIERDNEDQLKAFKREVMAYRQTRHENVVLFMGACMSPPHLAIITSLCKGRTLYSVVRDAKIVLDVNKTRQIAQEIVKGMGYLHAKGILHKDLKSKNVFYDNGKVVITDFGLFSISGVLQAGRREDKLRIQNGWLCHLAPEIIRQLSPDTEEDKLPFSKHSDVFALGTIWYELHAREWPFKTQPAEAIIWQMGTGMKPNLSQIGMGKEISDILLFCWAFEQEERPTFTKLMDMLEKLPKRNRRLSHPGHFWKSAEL
The experiment is described as follows: Inhibition of KSR2 ACT labeling site in human A-375 cells at 5 uM by KiNativ Profiling analysis relative to control.

Experiment [8] has as its target T4, Serine/threonine-protein kinase TBK1 (Homo sapiens) (UniProt Q9UHD2).
T4 sequence (whole entry): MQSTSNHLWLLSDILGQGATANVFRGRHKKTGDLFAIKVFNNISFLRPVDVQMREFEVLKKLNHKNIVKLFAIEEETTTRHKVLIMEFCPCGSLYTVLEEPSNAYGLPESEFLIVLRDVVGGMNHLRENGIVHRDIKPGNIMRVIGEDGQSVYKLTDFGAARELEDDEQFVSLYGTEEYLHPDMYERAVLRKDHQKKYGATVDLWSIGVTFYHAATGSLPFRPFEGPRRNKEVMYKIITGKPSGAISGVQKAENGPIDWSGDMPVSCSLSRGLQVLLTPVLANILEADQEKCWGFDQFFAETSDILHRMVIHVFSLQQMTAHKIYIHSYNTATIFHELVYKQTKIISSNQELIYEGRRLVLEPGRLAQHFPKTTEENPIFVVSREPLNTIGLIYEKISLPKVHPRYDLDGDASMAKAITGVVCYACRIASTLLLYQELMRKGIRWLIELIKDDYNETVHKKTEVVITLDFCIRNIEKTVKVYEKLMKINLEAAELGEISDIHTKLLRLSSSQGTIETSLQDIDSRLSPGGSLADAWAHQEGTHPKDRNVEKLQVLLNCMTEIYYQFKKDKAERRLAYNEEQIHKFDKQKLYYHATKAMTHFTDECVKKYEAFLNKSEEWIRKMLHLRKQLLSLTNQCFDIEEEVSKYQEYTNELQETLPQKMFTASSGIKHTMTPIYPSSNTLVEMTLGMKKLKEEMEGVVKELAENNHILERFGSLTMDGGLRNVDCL
As to the kind of experiment: Inhibition of TBK1 Lys2 labeling site in human A-375 cells at 0.05 uM by KiNativ Profiling analysis relative to control.

Epidermal growth factor receptor (Homo sapiens), sequence (P00533 whole entry): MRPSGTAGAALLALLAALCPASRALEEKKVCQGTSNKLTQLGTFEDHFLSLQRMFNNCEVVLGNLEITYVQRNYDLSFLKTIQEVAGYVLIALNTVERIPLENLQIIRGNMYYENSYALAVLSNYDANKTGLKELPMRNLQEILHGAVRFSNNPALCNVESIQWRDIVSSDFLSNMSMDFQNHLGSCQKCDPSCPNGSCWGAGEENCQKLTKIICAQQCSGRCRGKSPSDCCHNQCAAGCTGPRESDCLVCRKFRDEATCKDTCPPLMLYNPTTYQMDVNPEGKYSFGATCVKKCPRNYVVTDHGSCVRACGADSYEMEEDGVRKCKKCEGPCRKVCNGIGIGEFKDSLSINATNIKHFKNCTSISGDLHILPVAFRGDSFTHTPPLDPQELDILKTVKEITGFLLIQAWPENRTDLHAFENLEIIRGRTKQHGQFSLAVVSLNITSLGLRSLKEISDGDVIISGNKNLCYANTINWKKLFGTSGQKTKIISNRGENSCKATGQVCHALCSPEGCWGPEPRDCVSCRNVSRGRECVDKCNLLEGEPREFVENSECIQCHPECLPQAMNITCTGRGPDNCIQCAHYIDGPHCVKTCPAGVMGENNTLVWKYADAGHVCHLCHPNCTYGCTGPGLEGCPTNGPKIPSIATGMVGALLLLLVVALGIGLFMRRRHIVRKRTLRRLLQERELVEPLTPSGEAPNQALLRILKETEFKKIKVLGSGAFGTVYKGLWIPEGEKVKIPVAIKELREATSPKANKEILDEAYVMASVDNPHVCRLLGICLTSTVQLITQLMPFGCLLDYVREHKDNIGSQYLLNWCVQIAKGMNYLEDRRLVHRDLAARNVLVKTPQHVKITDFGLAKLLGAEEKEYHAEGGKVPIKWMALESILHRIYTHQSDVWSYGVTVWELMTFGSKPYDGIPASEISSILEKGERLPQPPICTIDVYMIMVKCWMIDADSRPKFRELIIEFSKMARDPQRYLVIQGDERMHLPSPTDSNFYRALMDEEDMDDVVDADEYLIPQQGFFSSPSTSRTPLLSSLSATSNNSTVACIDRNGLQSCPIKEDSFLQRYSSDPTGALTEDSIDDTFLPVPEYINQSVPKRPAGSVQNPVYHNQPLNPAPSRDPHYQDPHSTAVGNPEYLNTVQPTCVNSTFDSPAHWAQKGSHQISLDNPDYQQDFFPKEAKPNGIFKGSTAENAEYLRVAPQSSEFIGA

On to `CCN1CCN(Cc2ccc(NC(=O)c3ccc(C)c(/C=C/c4cnc5[nH]ccc5c4OC)c3)cc2C(F)(F)F)CC1`, for which the inhibition in experiment [1] is 24.3%; in experiment [2], -8.3%; in experiment [3], 9.6%; in experiment [4] it was 48.5%; in experiment [5], 50.2%; in experiment [6], -6.7%. For the same molecule, the results for the inhibition in experiment [7] and in experiment [8] were 12.2% and 19.8%, respectively.
In the case of `CCN1CCN(Cc2ccc(NC(=O)c3ccc(C)c(Oc4ccnc5[nH]ccc45)c3)cc2C(F)(F)F)CC1`, the inhibition in experiment [1] was 73.3%; in experiment [2], 6.1%; in experiment [3], 9.2%; in experiment [4], 31.4%; in experiment [5] it was 51%; in experiment [6], 17.5%. In addition, the values for the inhibition in experiment [7] and in experiment [8] were 32.1% and 29.2%, respectively.
